Laboratory results published in ChEMBL document CHEMBL1255354, “Methicillin-resistant Staphylococcus saprophyticus isolates carrying staphylococcal cassette chromosome mec have emerged in urogenital tract infections” (2008).
≈ marks a conversion by molar mass, not a printed value.

Columns and labels:
[1] = test system: Staphylococcus saprophyticus; assay: Antibacterial activity against methicillin-resistant mecA-positive Staphylococcus saprophyticus isolates isolated from genitourinary tracts of acute cystitis patient after 24 hrs at 35 degC by agar dilution method; type: functional; details: Urine
Summary of the method: (§1)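 MICs by agar dilution per CLSI M7-A6 on Mueller-Hinton agar, plates incubated 35°C for 24 h. Isolates identified as S. saprophyticus by Gram stain, catalase, coagulase, DNase, egg yolk mannitol salt agar growth, novobiocin susceptibility and ID 32 API Staph; mecA detected by dot-blot hybridization.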

[2] = test system: Staphylococcus saprophyticus; assay: Antibacterial activity against methicillin-resistant mecA-positive Staphylococcus saprophyticus isolate TSU57 isolated from genitourinary tracts of acute cystitis patient after 24 hrs at 35 degC by agar dilution method; type: functional; details: isolate TSU57, Urine; summary of the method: as §1
[3] = test system: Staphylococcus saprophyticus; assay: Antibacterial activity against methicillin-resistant mecA-positive Staphylococcus saprophyticus isolate TSU90 isolated from genitourinary tracts of acute cystitis patient after 24 hrs at 35 degC by agar dilution method; type: functional; details: isolate TSU90, Urine; summary of the method: as §1
[4] = test system: Staphylococcus saprophyticus; assay: Antibacterial activity against methicillin-resistant mecA-positive Staphylococcus saprophyticus isolate TSU67 isolated from genitourinary tracts of acute cystitis patient after 24 hrs at 35 degC by agar dilution method; type: functional; details: isolate TSU67, Urine; summary of the method: as §1
[5] = test system: Staphylococcus saprophyticus; assay: Antibacterial activity against methicillin-resistant mecA-positive Staphylococcus saprophyticus isolate TSU18 isolated from genitourinary tracts of acute cystitis patient after 24 hrs at 35 degC by agar dilution method; type: functional; details: isolate TSU18, Urine; summary of the method: as §1
[6] = test system: Staphylococcus saprophyticus; assay: Antibacterial activity against methicillin-resistant mecA-positive Staphylococcus saprophyticus isolate TSU69 isolated from genitourinary tracts of acute cystitis patient after 24 hrs at 35 degC by agar dilution method; type: functional; details: isolate TSU69, Urine; summary of the method: as §1
[7] = test system: Staphylococcus saprophyticus; assay: Antibacterial activity against methicillin-resistant mecA-positive Staphylococcus saprophyticus isolate TSU28 isolated from genitourinary tracts of acute cystitis patient after 24 hrs at 35 degC by agar dilution method; type: functional; details: isolate TSU28, Urine; summary of the method: as §1
[8] = test system: Staphylococcus saprophyticus; assay: Antibacterial activity against methicillin-resistant mecA-positive Staphylococcus saprophyticus isolate TSU47 isolated from genitourinary tracts of acute cystitis patient after 24 hrs at 35 degC by agar dilution method; type: functional; details: isolate TSU47, Urine; summary of the method: as §1
[9] = test system: Staphylococcus saprophyticus; assay: Antibacterial activity against methicillin-resistant mecA-positive Staphylococcus saprophyticus isolate TSU33 after 24 hrs at 35 degC by agar dilution method; details: isolate TSU33, 24 h

| Structure (SMILES) | MIC50 [1] [µg/mL] | MIC90 [1] [µg/mL] | MIC [2] [µg/mL] | MIC [3] [µg/mL] | MIC [4] [µg/mL] | MIC [5] [µg/mL] | MIC [6] [µg/mL] | MIC [7] [µg/mL] | MIC [8] [µg/mL] | MIC [9] [µg/mL] |
| --- | --- | --- | --- | --- | --- | --- | --- | --- | --- | --- |
| NC[C@H]1O[C@H](O[C@H]2[C@H](O)[C@@H](O[C@H]3O[C@H](CO)[C@@H](O)[C@H](N)[C@H]3O)[C@H](N)C[C@@H]2N)[C@H](O)[C@@H](O)[C@@H]1O [KANAMYCIN] | 0.25 (≈ 0.516 µM) | 0.5 (≈ 1.03 µM) | 0.25 (≈ 0.516 µM) | 0.5 (≈ 1.03 µM) | 0.25 (≈ 0.516 µM) | 0.25 (≈ 0.516 µM) | 0.5 (≈ 1.03 µM) | 0.25 (≈ 0.516 µM) | 0.25 (≈ 0.516 µM) | 0.25 (≈ 0.516 µM) |
| Cc1nnc(SCC2=C(C(=O)O)N3C(=O)[C@@H](NC(=O)Cn4cnnn4)[C@H]3SC2)s1 [CEFAZOLIN] | 1 (≈ 2.2 µM) | 2 (≈ 4.4 µM) | 16 (≈ 35.2 µM) | 64 (≈ 141 µM) | 128 (≈ 282 µM) | 16 (≈ 35.2 µM) | 128 (≈ 282 µM) | 32 (≈ 70.4 µM) | 4 (≈ 8.8 µM) | 1 (≈ 2.2 µM) |
| C[C@@H]1O[C@@H]1P(=O)(O)O [FOSFOMYCIN] | 128 (≈ 927 µM) | ≥ 512 | 128 (≈ 927 µM) | ≥ 512 | 256 (≈ 1850 µM) | 64 (≈ 464 µM) | ≥ 512 | ≥ 512 | 128 (≈ 927 µM) | 128 (≈ 927 µM) |
| CN[C@H](CC(C)C)C(=O)N[C@H]1C(=O)N[C@@H](CC(N)=O)C(=O)N[C@H]2C(=O)N[C@H]3C(=O)N[C@H](C(=O)N[C@H](C(=O)O)c4cc(O)cc(O)c4-c4cc3ccc4O)[C@H](O)c3ccc(c(Cl)c3)Oc3cc2cc(c3O[C@@H]2O[C@H](CO)[C@@H](O)[C@H](O)[C@H]2O[C@H]2C[C@](C)(N)[C@H](O)[C@H](C)O2)Oc2ccc(cc2Cl)[C@H]1O [VANCOMYCIN] | 0.5 (≈ 0.345 µM) | 1 (≈ 0.69 µM) | 0.5 (≈ 0.345 µM) | 1 (≈ 0.69 µM) | 1 (≈ 0.69 µM) | 0.5 (≈ 0.345 µM) | 1 (≈ 0.69 µM) | 1 (≈ 0.69 µM) | 1 (≈ 0.69 µM) | 0.5 (≈ 0.345 µM) |
| CC[C@H]1OC(=O)[C@H](C)[C@@H](O[C@H]2C[C@@](C)(OC)[C@@H](O)[C@H](C)O2)[C@H](C)[C@@H](O[C@@H]2O[C@H](C)C[C@H](N(C)C)[C@H]2O)[C@](C)(OC)C[C@@H](C)C(=O)[C@H](C)[C@@H](O)[C@]1(C)O [CLARITHROMYCIN] | ≤ 0.06 | 1 (≈ 1.34 µM) | 16 (≈ 21.4 µM) | 16 (≈ 21.4 µM) | 0.125 (≈ 0.167 µM) | 16 (≈ 21.4 µM) | 0.125 (≈ 0.167 µM) | 32 (≈ 42.8 µM) | 16 (≈ 21.4 µM) | 16 (≈ 21.4 µM) |
| CO[C@@]1(NC(=O)Cc2cccs2)C(=O)N2C(C(=O)O)=C(COC(N)=O)CS[C@@H]21 [CEFOXITIN] | 2 (≈ 4.68 µM) | 2 (≈ 4.68 µM) | 16 (≈ 37.4 µM) | 16 (≈ 37.4 µM) | 32 (≈ 74.9 µM) | 16 (≈ 37.4 µM) | 32 (≈ 74.9 µM) | 16 (≈ 37.4 µM) | 8 (≈ 18.7 µM) | 8 (≈ 18.7 µM) |
| CC[C@H]1OC(=O)[C@H](C)[C@@H](O[C@H]2C[C@@](C)(OC)[C@@H](O)[C@H](C)O2)[C@H](C)[C@@H](O[C@@H]2O[C@H](C)C[C@H](N(C)C)[C@H]2O)[C@](C)(O)C[C@@H](C)C(=O)[C@H](C)[C@@H](O)[C@]1(C)O [ERYTHROMYCIN] | 0.125 (≈ 0.17 µM) | 2 (≈ 2.73 µM) | 64 (≈ 87.2 µM) | 64 (≈ 87.2 µM) | 0.25 (≈ 0.341 µM) | 64 (≈ 87.2 µM) | 0.25 (≈ 0.341 µM) | 128 (≈ 174 µM) | 64 (≈ 87.2 µM) | 64 (≈ 87.2 µM) |
| C[C@@H](O)[C@H]1C(=O)N2C(C(=O)O)=C(SCCNC=N)C[C@H]12 [IMIPENEM ANHYDROUS] | ≤ 0.06 | ≤ 0.06 | 0.125 (≈ 0.418 µM) | 0.125 (≈ 0.418 µM) | 0.125 (≈ 0.418 µM) | ≤ 0.06 | 0.125 (≈ 0.418 µM) | 0.125 (≈ 0.418 µM) | 0.125 (≈ 0.418 µM) | ≤ 0.06 |
| CC1COc2c(N3CCN(C)CC3)c(F)cc3c(=O)c(C(=O)O)cn1c23 (stereo unspecified) [OFLOXACIN] | – | 1 (≈ 2.77 µM) | – | – | 1 (≈ 2.77 µM) | – | 1 (≈ 2.77 µM) | – | – | – |
| Cc1onc(-c2ccccc2)c1C(=O)N[C@@H]1C(=O)N2[C@@H]1SC(C)(C)[C@@H]2C(=O)O [OXACILLIN] | 0.5 (≈ 1.25 µM) | 1 (≈ 2.49 µM) | 128 (≈ 319 µM) | 128 (≈ 319 µM) | 256 (≈ 638 µM) | 128 (≈ 319 µM) | 128 (≈ 319 µM) | 256 (≈ 638 µM) | 64 (≈ 159 µM) | 128 (≈ 319 µM) |
| NCC[C@H](O)C(=O)N[C@@H]1C[C@H](N)[C@@H](O[C@H]2O[C@H](CN)CC[C@H]2N)[C@H](O)[C@H]1O[C@H]1O[C@H](CO)[C@@H](O)[C@H](N)[C@H]1O [ARBEKACIN] | ≤ 0.06 | ≤ 0.06 | ≤ 0.06 | ≤ 0.06 | ≤ 0.06 | ≤ 0.06 | ≤ 0.06 | ≤ 0.06 | ≤ 0.06 | ≤ 0.06 |
| CC1(C)S[C@@H]2[C@H](NC(=O)[C@H](N)c3ccccc3)C(=O)N2[C@H]1C(=O)O [AMPICILLIN] | 0.25 (≈ 0.715 µM) | 1 (≈ 2.86 µM) | – | – | – | – | – | – | 4 (≈ 11.4 µM) | – |
